Laboratory results: PubChem BioAssay
The source made the active and inactive calls.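 Rule for the calls: active = growth inhibition above a set limit, 3 SD over mean compound inhibition, in both replicates (cut at about 43% in these data); inconclusive = above the limit in only one replicate; inactive = at or below the limit in both replicates.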

assay: Restrictive medium S. cerevisiae growth inhibition, OD615, pilot screen of yeast lifespan reduction project, restrictive growth control (AID 706); conditions: OD615, 48 h, at 10 µM, active compounds read high;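 note: modified DeaD lifespan yeast strain shifted to restrictive glucose medium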
Procedure, shortened: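 Material: modified S. cerevisiae; Medium: glucose-based CSMM-D restrictive medium; Compound dosing: one concentration, 10 µM final, 0.25% DMSO; Incubation: 48 h compound exposure at 30 °C; Measured by: OD615.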

Growth inhibition, active:
CCC1CCCCN1C(=O)CSc1nnc(-c2ccc(OC)cc2)o1 (stereo unspecified) 54.4%

Growth inhibition, inactive:
Nc1nc(N2CCCCC2)nc(N(c2ccccc2)c2ccccc2)n1 8%
O=C1c2ccccc2C(Nc2cccnc2)N1Cc1ccccc1Cl (stereo unspecified) 10.4%
CCN1CCN(c2nc3c(c(=O)[nH]c(=O)n3C)n2CCSc2nc3ccccc3s2)CC1 -6%
COc1cc(C(O)c2nc3ccccc3n2C)cc(OC)c1OC (stereo unspecified) -9.59%
CCOC(=O)N1CCC(Nc2nc3ccccc3n3cnnc23)CC1 -10.8%
COc1ccc(C2C(C(C)=O)=C(C)N=c3s/c(=C/c4ccc5c(c4)OCO5)c(=O)n32)cc1 (stereo unspecified) -17.4%
CCOC(=O)C1=C(C)N(C)C(=O)NC1c1ccccc1OC (stereo unspecified) -3.44%
CCCCS(=O)(=O)NC1=NCN(CCOC(=O)c2ccccc2)CN1 -6.13%
COc1ccc(-n2c(Cc3cccn3C)nnc2SCC(=O)Nc2cccc(Cl)c2)cc1 21.3%
COc1ccc(N(CC(=O)Nc2ccc3c(c2)OCO3)S(=O)(=O)c2c(C)nn(C)c2C)cc1 -11.5%
CCOc1ccc(C2CC(c3ccccc3C)n3nc(N)nc3N2)cc1 (stereo unspecified) 0.985%
Cc1cc(N)n2nc(-c3ccccc3)cc2n1 -13.9%
CCCCCn1c(CCNC(=O)CCC)nc2ccccc21 -11.5%
O=C(c1ccc2c(c1)OCCO2)N1CCCCC1 6.82%
O=C(NCCc1c[nH]c2ccccc12)c1cnc2n(c1=O)CCS2 2.1%
